From PubChem BioAssay
Inconclusive results are not listed.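 How the source made its calls, unless noted: active means viability increase at or above a cutoff of the median across tested compounds plus 3 SD (cut at about 8.5% in these data, passing the limit was not always enough); inconclusive means some gains above the cutoff, reason not given; inactive means the rest.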

Assays:
[1] = OD615 S. cerevisiae growth inhibition, permissive medium, pilot counter-assay, permissive growth control for S. cerevisiae lifespan shortening project (AID 705;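 active means growth inhibition above 25% in both replicates, a cutoff set 3 SD above the mean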); settings: OD615, 24 h, at 10 µM, stronger effect = higher value
Outline: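 System: S. cerevisiae with engineered DeaD lifespan system. Medium: SC raffinose/galactose permissive medium. Doses: single compound dose of 10 µM, 0.25% DMSO final. Schedule: 24 h exposure, 30 °C. Measured by: OD615 turbidity read. Read-out: growth inhibition.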

[2] = Restrictive medium S. cerevisiae growth inhibition, OD615, pilot screen of yeast lifespan reduction project, restrictive growth control (AID 706;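 active means growth inhibition above a set limit, 3 SD over mean compound inhibition, in both replicates, cut at about 43% in these data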;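 further: modified DeaD lifespan yeast strain shifted to restrictive glucose medium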); settings: OD615, 48 h, at 10 µM, stronger effect = higher value
Outline: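 Assay system – genetically modified Saccharomyces cerevisiae, DeaD replicative lifespan assay strain · Medium – CSMM-D glucose medium · Doses – 10 µM compound, 0.25% DMSO · Times – 4 h pre-incubation, 48 h exposure at 30 °C · Signal – optical density at 615 nm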

[3] = viability gain of MRP-1-high H69AR cells under doxorubicin, pilot screen, MRP-1 activator project, CellTiter-Glo, duplicate (AID 807); settings: H69AR viability with doxorubicin, CellTiter-Glo luminescence; at 10 µM; stronger effect = higher value;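 further: compound pretreatment 18-22 h then 72 h combined with doxorubicin; 0% = doxorubicin alone and 100% = vehicle without doxorubicin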
[4] = growth suppression of beta-catenin knockout HCT116, pilot screen, human colon tumor cells (AID 823;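 active means cell viability at or below a set limit in both duplicate runs, the limit being the all-compound median minus 4 SD, cut at about 23% in these data, passing the limit was not always enough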;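 further: 0% = wells killed by 20 µM Hyamine and 100% = untreated DMSO cell wells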); settings: CellTiter-Glo, 60 h, at 10 µM, stronger effect = lower value
[5] = growth suppression of PTEN-deleted HCT116, pilot screen, cell-based, HCT116 clonal line, CellTiter-Glo (AID 824;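 active means viability at or below 27.92% in each of two runs, the all-compound median minus 4 SD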;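 further: 0% = 20 µM Hyamine control and 100% = vehicle cell control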); settings: 60 h, at 10 µM, stronger effect = lower value
[6] = inhibitors of the yeast RAM network, pilot screen, dse1pr::URA3 reporter, 5-FOA selection (AID 869;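 active means inhibition over a set limit, the all-compound mean plus 3 SD, in both replicate runs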;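 further: 0% = DMSO wells with no growth and 100% = 10 µM 1-NA-PP1 with full growth; RAM network block rescues cells from 5-FOA so hits raise OD615 growth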); settings: S. cerevisiae dse1pr::URA3 5-FOA growth, OD615, 2 d; at 10 µM; stronger effect = higher value; strain carries analog-sensitive mutant Cbk1 kinase
[7] = RAM signaling pathway blockade in yeast – S. cerevisiae, Pdr1DBD-CYC8 efflux-inhibited sensitized strain, primary screen (AID 1298;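 active means RAM network inhibition above 8.4% in each of two replicates, 3 SD over the compound average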;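 further: 0% = DMSO untreated cells without growth and 100% = 10 µM 1-NA-PP1 full growth; higher means more yeast growth rescued from 5-FOA killing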); settings: S. cerevisiae cbk1-as DSE1-URA3 strain, 5-FOA growth OD615, 2 d; at 50 µM; stronger effect = higher value

[O-]/[N+](=C\c1ccncc1)c1ccc(Br)cc1
inactive: growth inhibition [1] -15% | growth inhibition [2] -19.9% | viability increase [3] -4.14% | viability [4] 83.7% | viability [5] 87.9% | inhibition [6] 2.81% | RAM network inhibition [7] 6.02%

O=C(CSc1ccc2c(c1)OCCO2)NC(=O)NC1CCCC1
inactive: growth inhibition [1] -2.04% | growth inhibition [2] 2.58% | viability increase [3] -1.38% | viability [4] 87.7% | viability [5] 91.3% | inhibition [6] 0.535% | RAM network inhibition [7] -1.28%

CCCCn1c(CNC(=O)c2cccs2)nc2ccccc21
inactive: growth inhibition [1] -5.02% | growth inhibition [2] -5.51% | viability increase [3] -3.7% | viability [4] 101% | viability [5] 94.5% | inhibition [6] -0.215% | RAM network inhibition [7] -1.56%

CC1CCN(CC(C)OC(=O)c2ccc3c(c2)OCCO3)CC1 (stereo not drawn)
inactive: growth inhibition [1] -8.49% | growth inhibition [2] 6.58% | viability increase [3] -0.68% | viability [4] 112% | viability [5] 105% | inhibition [6] 1.62% | RAM network inhibition [7] 3.4%

Cc1cccc(-n2ncc3c(Nc4ccc(F)cc4)ncnc32)c1
inactive: growth inhibition [1] -11.3% | growth inhibition [2] -5.18% | viability increase [3] 2.21% | viability [4] 106% | viability [5] 95.4% | inhibition [6] 3.18% | RAM network inhibition [7] 1.56%

COC(=O)CC1Oc2ccccc2N(Cc2ccccc2)C1=O (stereo not drawn)
inactive: growth inhibition [1] -21.8% | growth inhibition [2] -15.5% | viability increase [3] -0.13% | viability [4] 92.2% | viability [5] 92.5% | inhibition [6] 1.56% | RAM network inhibition [7] 3.83%

CC1CCc2nn(CC(=O)NCc3ccco3)cc2C1 (stereo not drawn)
inactive: growth inhibition [1] 8.89% | growth inhibition [2] 2.02% | viability increase [3] -3.13% | viability [4] 92.7% | viability [5] 88.2% | inhibition [6] 2.08% | RAM network inhibition [7] 5.3%

O=C(O)Cc1ccc(NC(=O)C2CC=CCC2C(=O)O)cc1 (stereo not drawn)
inactive: growth inhibition [1] -7.36% | growth inhibition [2] 1.55% | viability increase [3] 1.02% | viability [4] 102% | viability [5] 104% | inhibition [6] 3.26% | RAM network inhibition [7] 8.93%

Cc1c2cn[nH]c(=O)c2c(C)n1Cc1ccc(F)cc1
inactive: growth inhibition [1] -17.7% | growth inhibition [2] -15% | viability increase [3] -3.21% | viability [4] 90.7% | viability [5] 98.5% | inhibition [6] 1.83% | RAM network inhibition [7] 5.11%

CC1CCN(CCCn2c(=S)[nH]c3ccccc3c2=O)CC1
inactive: growth inhibition [1] 1.02% | growth inhibition [2] 10.3% | viability increase [3] -2.18% | viability [4] 91.3% | viability [5] 93.7% | inhibition [6] 1.1% | RAM network inhibition [7] 0.66%

COc1ccc(C2NC(=O)NC(C)=C2C(=O)Nc2cccc(C)c2C)cc1 (stereo not drawn)
inactive: growth inhibition [1] -6.41% | growth inhibition [2] 1.47% | viability increase [3] -1.09% | viability [4] 101% | viability [5] 103% | inhibition [6] 0.77% | RAM network inhibition [7] 1.64%

Cn1c(NC(=O)CCC2CCCCC2)cc(=O)n(C)c1=O
inactive: growth inhibition [1] -1.97% | growth inhibition [2] -10.8% | viability increase [3] 2.29% | viability [4] 92.9% | viability [5] 83.6% | inhibition [6] 0.52% | RAM network inhibition [7] -1.2%

Cn1cc(SCC(=O)Nc2ccc3c(c2)OCO3)c2ccccc21
inactive: growth inhibition [1] -6.75% | growth inhibition [2] -9.39% | viability increase [3] -2.72% | viability [4] 100% | viability [5] 92.9% | inhibition [6] 1.69% | RAM network inhibition [7] 2.23%

CN1CCN(C(=O)c2cn(C)c3ccc(S(=O)(=O)N(C)C4CCCCC4)cc3c2=O)CC1
inactive: growth inhibition [1] -7.8% | growth inhibition [2] -13.2% | viability increase [3] -2.39% | viability [4] 102% | viability [5] 101% | inhibition [6] 0% | RAM network inhibition [7] -0.26%
